Twelve molecules from ChEMBL document CHEMBL1137471, “Dihydroxypyridopyrazine-1,6-dione HIV-1 integrase inhibitors” (Bioorg Med Chem Lett, 2007) can be followed below.

Data set [1] concerns the target Human immunodeficiency virus type 1 integrase (Human immunodeficiency virus 1, UniProt Q7ZJM1). As to the kind of experiment: Inhibition of HIV1 recombinant integrase strand transfer activity. The procedure, abridged: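 Strand transfer by recombinant HIV-1 integrase (0.1 µM) preassembled on immobilized oligonucleotides. Inhibition is relative to a no-inhibitor control run in quadruplicate and averaged, with background subtracted. IC50 given as mean of three experiments with standard deviation.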

Data set [2] concerns Human immunodeficiency virus 1. As to the kind of experiment: Antiviral activity against HIV1 3B infected in human MT4 cells assessed as inhibition of replication after 3 days by ELISA. Format: functional. Particulars: Human immunodeficiency virus 1, 3B, MT4, 72 h; read-out: CIC95.
Data set [3] deals with MT4. The experiment in a line: Cytotoxicity against human MT4 cells upto 20 uM after 24 hrs. To be noted: mt4, 24 h. It counts as cell-based.
Data set [4] concerns Liver microsomes. As to the kind of experiment: Protein binding in rat liver microsomes per 60 mins in absence of NADPH. It counts as ADME, Microsome. To be noted: 1 h. Put shortly: (§1)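 [14C]-labelled compound incubated with rat or human liver microsomes, with or without NADPH. Irreversibly bound radioactivity expressed as pmol equiv/mg/60 min.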
(Liver microsomes are vesicles of endoplasmic reticulum, rich in cytochrome P450 enzymes.)

The subject of data set [5] is Plasma. The experiment in a line: Protein binding in rat plasma after 6 hrs. It counts as ADME, cell-free. Put shortly:
(§2)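 [14C]-labelled compound given to rats in vivo. Irreversibly bound radioactivity measured in plasma and liver at 2, 6 and 24 h, expressed as pmol equiv/mg protein.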

Data set [6] concerns Liver microsomes. The experiment in a line: Protein binding in human liver microsomes per 60 mins in presence of NADPH. It counts as ADME, Microsome. To be noted: 1 h. Put shortly:
as §1

For data set [7], the system named is Liver. The experiment in a line: Protein binding in rat liver after 24 hrs. Format: ADME, tissue-based. Put shortly:
as §2

Data set [8] concerns Plasma. The experiment in a line: Protein binding in rat plasma after 24 hrs. It counts as ADME, cell-free. The procedure, abridged: as §2
Data set [9] relates to Liver. As to the kind of experiment: Protein binding in rat liver after 6 hrs. It counts as ADME, tissue-based. The procedure, abridged: as §2
Data set [10] concerns Plasma. As to the kind of experiment: Protein binding in rat plasma after 2 hrs. It counts as ADME, cell-free. The procedure, abridged:
as §2

The subject of data set [11] is Liver microsomes. As to the kind of experiment: Protein binding in human liver microsomes per 60 mins in absence of NADPH. It counts as ADME, Microsome. Particulars: 1 h. The procedure, abridged:
as §1

The test system of data set [12] is Liver. The experiment in a line: Protein binding in rat liver after 2 hrs. Format: ADME, tissue-based. Put shortly: as §2
The subject of data set [13] is Liver microsomes. As to the kind of experiment: Protein binding in rat liver microsomes per 60 mins in presence of NADPH. It counts as ADME, Microsome. Particulars: 1 h. The procedure, abridged: as §1
The species named for data set [14] is Rattus norvegicus. As to the kind of experiment: Plasma concentration in rat after 2 to 24 hrs. Format: ADME, organism-based. Particulars: in vivo. The procedure, abridged:
(§3)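 Rats dosed orally at 10 mg/kg as a solution in 1% aqueous methylcellulose. Plasma sampled through 24 h.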

Data set [15] can be described thus: Bioavailability in rat at 10 mg/kg, po. Particulars: in vivo. It counts as ADME, organism-based. The procedure, abridged: as §3

Each structure is given as a SMILES string.

As a reminder, the IC50 is the point on the concentration scale where inhibition reaches its midpoint. In general, bioavailability refers to the share of a dose that reaches the circulation, judged against a reference dose that is usually intravenous. A low value points to poor availability.

Sequence of Human immunodeficiency virus type 1 integrase (Q7ZJM1 whole entry): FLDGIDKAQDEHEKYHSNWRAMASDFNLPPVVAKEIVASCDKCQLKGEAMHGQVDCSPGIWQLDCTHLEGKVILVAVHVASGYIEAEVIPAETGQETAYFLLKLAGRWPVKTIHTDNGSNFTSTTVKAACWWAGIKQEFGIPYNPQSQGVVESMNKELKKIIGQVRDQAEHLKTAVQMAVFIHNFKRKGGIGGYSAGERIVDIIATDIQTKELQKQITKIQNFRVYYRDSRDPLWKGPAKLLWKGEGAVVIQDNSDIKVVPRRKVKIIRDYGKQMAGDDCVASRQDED

`O=C1c2c(O)c(O)cc(=O)n2CCCN1Cc1ccc(F)cc1`: the IC50 in data set [1] amounted to 1040 nM.
As to `O=C1c2c(O)c(O)cc(=O)n2CCN1Cc1ccccc1`, in [1], the IC50 came to 230 nM. Besides, the IC95 in [2] was 2.5 µM. Besides, the Activity entry in data set [3] is “Non-toxic”.
On to `O=C1c2[14c](O)[14c](O)cc(=O)n2CCN1Cc1ccc(F)cc1`, for which the Activity in data set [4] turned out to be 24.7 pmolequiv/mg; in data set [6], 19.6 pmolequiv/mg; in [11], 15.2 pmolequiv/mg; in data set [13], 24.2 pmolequiv/mg. Moreover, the PPB in [5], in data set [7], in data set [8], in data set [9], in data set [10] and in [12] was under 5 pmolequiv/mg each time.
Take `O=C1c2c(O)c(O)cc(=O)n2CCN1Cc1ccc(F)cc1`: the IC50 in [1] came to 100 nM. Moreover, in data set [14], the concentration turned out to be 500 nM. The molecule also came in with a bioavailability in data set [15] of 69%. Also, in data set [2], the IC95 is 0.31 µM. For the same molecule, in data set [3], the Activity result is “Non-toxic”.
For the molecule `O=c1c2c(O)c(O)cc(=O)n2ccn1Cc1ccc(F)cc1`, in data set [1], the IC50 worked out at 40 nM.
On to `O=C1c2c(O)c(O)cc(=O)n2CCN1Cc1cccc(Cl)c1`, for which the IC50 in [1] was found to be 40 nM. The IC95 in data set [2] came to 0.5 µM. Besides, the Activity entry in data set [3] is given as “Non-toxic”.
For the molecule `O=C1c2c(O)c(O)cc(=O)n2CCN1Cc1ccc(F)c(Cl)c1`, the 50% inhibitory concentration (IC50) in [1] came to 40 nM. Moreover, the IC95 in data set [2] is 0.25 µM. Moreover, the Activity result in data set [3] was “Non-toxic”.
As to `N#Cc1c(O)c(O)c2n(c1=O)CCN(Cc1ccc(F)cc1)C2=O`, in data set [1], the half-maximal inhibitory concentration (IC50) amounted to 20 nM. For the same molecule, the IC95 in [2] is over 1 µM. Also, the Activity entry in data set [3] is listed as “Non-toxic”.
Regarding `O=C1c2c(O)c(O)c(I)c(=O)n2CCN1Cc1ccc(F)cc1`, the half-maximal inhibitory concentration (IC50) in [1] is 20 nM. Further, the IC95 in data set [2] is over 1 µM. Besides, the Activity result in [3] is reported as “Non-toxic”.
`O=C1c2c(O)c(O)cc(=O)n2CCN1Cc1ccccc1Cl`: the IC50 in data set [1] is 370 nM. For the same molecule, in data set [2], the IC95 is over 1 µM. The Activity entry in data set [3] is “Non-toxic”.
As for `O=C1c2c(O)c(O)cc(=O)n2CCN1Cc1ccc(Cl)cc1`, the IC50 in data set [1] was 380 nM. In addition, in data set [2], the IC95 was found to be 1 µM. The Activity entry in data set [3] is on record as “Non-toxic”.
Consider `O=C1c2c(O)c(O)c(Br)c(=O)n2CCN1Cc1ccc(F)cc1`, for which the IC50 in data set [1] worked out at 30 nM. Further, the IC95 in [2] is 1 µM. Moreover, the Activity result in [3] is “Non-toxic”.
